The values that follow come from article PMC12799544 (Molecular Pharmacology, 2025).

For data set [1], the system named is RyR2. As to conditions: cited from earlier work.
Data set [2] addresses RyR2 (Mus musculus, UniProt E9Q401). In words: Ca spark assay in permeabilized ventricular cardiomyocytes. As to conditions: for Concentration dependence of Ca spark frequency: increasing concentrations. It is filed as cell-based, C57BL/6J mice. In a few lines: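 Mouse ventricular myocytes (C57BL/6J, 12–18 weeks, both sexes) attached 10 min on laminin at room temperature, saponin-permeabilized (40 μg/mL, 40 s), then bathed 15 min in pH 7.2 internal solution (5 mM MgATP, 0.5 mM EGTA, 0.12 mM CaCl2, Fluo-4) with 0.1% DMSO or test compound. Confocal x-t sparks in brick-shaped cells; caffeine used as reference activator. Hierarchical mixed-effects statistics; 4-parameter concentration-response fit.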

For data set [3], the target named is T1, RyR2 (Sus scrofa, UniProt A0A5G2R1W3). The data set can be described thus: RyR2 single-channel recording in artificial lipid bilayers. It is filed as biochemical, porcine. In a few lines:
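Porcine cardiac SR vesicles were fused into PE:PS:PC (5:3:2) bilayers with symmetric 250 mM Cs+ and TES pH 7.4. The cis side held 0.1 μM free Ca (CaCl2/BAPTA) plus 2 mM ATP, at 23 ± 2 °C and +40 mV. Compound (0.01–10 or 1–100 μM) was added cis with DMSO <0.1%. Po came from 30–60 s at a 50% threshold, relative to vehicle on the same channel. Dwell times were fitted with 2 exponentials; 4-parameter fit.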

Data set [4] deals with T2, RyR1 (Sus scrofa, UniProt P16960). In words: RyR1 single-channel recording in artificial lipid bilayers. It is filed as biochemical, porcine. Summed up: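 Porcine longissimus dorsi SR vesicles were fused into PE:PS:PC (5:3:2) bilayers with symmetric 250 mM Cs+ and TES pH 7.4. The cis side held 0.1 μM free Ca (CaCl2/BAPTA) plus 2 mM ATP, at 23 ± 2 °C. Compound was added cis by aliquot or local perfusion, DMSO <0.1%. Po came from 30–60 s recordings, 50% amplitude threshold, 1 kHz filter. Nonlinear 4-parameter concentration-response fit.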

Data set [5] deals with T1, RyR2. In words: [3H]-ryanodine ligand binding assay, cardiac SR membrane. Set-up: species or system porcine. Summed up: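 Porcine cardiac SR (3 mg/mL) was incubated 3 h at 37 °C with 7.5 nM [3H]-ryanodine and compound in 20 mM PIPES pH 7.0, 150 mM KCl, 5 mM ATP, 0.1 μM calmodulin and 0.1 μM free Ca (1 mM EGTA). Nonspecific binding used 15 μM cold ryanodine; maximal binding used 5 mM AMP-PNP plus 20 mM caffeine. Bound label was counted by filtration and scintillation, normalized to vehicle; 4-parameter fit.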

Data set [6] concerns the target T2, RyR1. In words: [3H]-ryanodine ligand binding assay, skeletal SR membrane. Also noted: species or system porcine. In a few lines:
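Porcine skeletal SR (1 mg/mL) was incubated 3 h at 37 °C with 10 nM [3H]-ryanodine and compound in 20 mM PIPES pH 7.0, 150 mM KCl, 5 mM ATP, 0.1 μM calmodulin and 0.1 μM free Ca (1 mM EGTA). Nonspecific binding used 15 μM cold ryanodine; maximal binding used 5 mM AMP-PNP plus 20 mM caffeine. Bound label was counted by filtration and scintillation, normalized to vehicle; 4-parameter fit.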

Data set [7] can be described thus: Caco-2 bidirectional permeability assay. In kind it is in vitro ADME, human. As to conditions: human, Caco-2, pH 7.4. Summed up: (§1)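 Caco-2 monolayers (passages 55–65) grown 21 days on 0.4 μm Transwell inserts and used only above 1000 Ω·cm2 TEER. Compound at 10 μM in HBSS (<1% DMSO) was dosed apically or basally. Samples at 0 and 2 h were analyzed by LC-MS for Papp, efflux ratio and recovery. Integrity was checked afterwards by lucifer yellow flux (≤0.5%).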
A general note: Caco-2 cells form a polarised layer with tight junctions and transporters.

Data set [8] has as its system Caco-2 cell monolayer. The data set can be described thus: Caco-2 bidirectional permeability assay. In kind it is in vitro ADME, human. The note with it: recovery. In a few lines: as §1
Data set [9] can be described thus: Parallel artificial membrane permeability assay. In kind it is in vitro ADME. In a few lines: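 Donor compound at 500 μM in PBS pH 7.4 with TPGS, across hydrophobic membranes pretreated with 1% lecithin in n-dodecane, into PBS acceptor. Incubated 14–18 h at room temperature in a humidified chamber. Donor and acceptor were quantified by LC-MS; Papp, percent recovery and percent diffusion came from ratio formulas.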

Molecules are shown by their SMILES. Several values for one entry are separate records, joined by “and”; a condition that tells them apart may be missing. Equal entries are not always repeated.

T1 sequence (A0A5G2R1W3 20-4900): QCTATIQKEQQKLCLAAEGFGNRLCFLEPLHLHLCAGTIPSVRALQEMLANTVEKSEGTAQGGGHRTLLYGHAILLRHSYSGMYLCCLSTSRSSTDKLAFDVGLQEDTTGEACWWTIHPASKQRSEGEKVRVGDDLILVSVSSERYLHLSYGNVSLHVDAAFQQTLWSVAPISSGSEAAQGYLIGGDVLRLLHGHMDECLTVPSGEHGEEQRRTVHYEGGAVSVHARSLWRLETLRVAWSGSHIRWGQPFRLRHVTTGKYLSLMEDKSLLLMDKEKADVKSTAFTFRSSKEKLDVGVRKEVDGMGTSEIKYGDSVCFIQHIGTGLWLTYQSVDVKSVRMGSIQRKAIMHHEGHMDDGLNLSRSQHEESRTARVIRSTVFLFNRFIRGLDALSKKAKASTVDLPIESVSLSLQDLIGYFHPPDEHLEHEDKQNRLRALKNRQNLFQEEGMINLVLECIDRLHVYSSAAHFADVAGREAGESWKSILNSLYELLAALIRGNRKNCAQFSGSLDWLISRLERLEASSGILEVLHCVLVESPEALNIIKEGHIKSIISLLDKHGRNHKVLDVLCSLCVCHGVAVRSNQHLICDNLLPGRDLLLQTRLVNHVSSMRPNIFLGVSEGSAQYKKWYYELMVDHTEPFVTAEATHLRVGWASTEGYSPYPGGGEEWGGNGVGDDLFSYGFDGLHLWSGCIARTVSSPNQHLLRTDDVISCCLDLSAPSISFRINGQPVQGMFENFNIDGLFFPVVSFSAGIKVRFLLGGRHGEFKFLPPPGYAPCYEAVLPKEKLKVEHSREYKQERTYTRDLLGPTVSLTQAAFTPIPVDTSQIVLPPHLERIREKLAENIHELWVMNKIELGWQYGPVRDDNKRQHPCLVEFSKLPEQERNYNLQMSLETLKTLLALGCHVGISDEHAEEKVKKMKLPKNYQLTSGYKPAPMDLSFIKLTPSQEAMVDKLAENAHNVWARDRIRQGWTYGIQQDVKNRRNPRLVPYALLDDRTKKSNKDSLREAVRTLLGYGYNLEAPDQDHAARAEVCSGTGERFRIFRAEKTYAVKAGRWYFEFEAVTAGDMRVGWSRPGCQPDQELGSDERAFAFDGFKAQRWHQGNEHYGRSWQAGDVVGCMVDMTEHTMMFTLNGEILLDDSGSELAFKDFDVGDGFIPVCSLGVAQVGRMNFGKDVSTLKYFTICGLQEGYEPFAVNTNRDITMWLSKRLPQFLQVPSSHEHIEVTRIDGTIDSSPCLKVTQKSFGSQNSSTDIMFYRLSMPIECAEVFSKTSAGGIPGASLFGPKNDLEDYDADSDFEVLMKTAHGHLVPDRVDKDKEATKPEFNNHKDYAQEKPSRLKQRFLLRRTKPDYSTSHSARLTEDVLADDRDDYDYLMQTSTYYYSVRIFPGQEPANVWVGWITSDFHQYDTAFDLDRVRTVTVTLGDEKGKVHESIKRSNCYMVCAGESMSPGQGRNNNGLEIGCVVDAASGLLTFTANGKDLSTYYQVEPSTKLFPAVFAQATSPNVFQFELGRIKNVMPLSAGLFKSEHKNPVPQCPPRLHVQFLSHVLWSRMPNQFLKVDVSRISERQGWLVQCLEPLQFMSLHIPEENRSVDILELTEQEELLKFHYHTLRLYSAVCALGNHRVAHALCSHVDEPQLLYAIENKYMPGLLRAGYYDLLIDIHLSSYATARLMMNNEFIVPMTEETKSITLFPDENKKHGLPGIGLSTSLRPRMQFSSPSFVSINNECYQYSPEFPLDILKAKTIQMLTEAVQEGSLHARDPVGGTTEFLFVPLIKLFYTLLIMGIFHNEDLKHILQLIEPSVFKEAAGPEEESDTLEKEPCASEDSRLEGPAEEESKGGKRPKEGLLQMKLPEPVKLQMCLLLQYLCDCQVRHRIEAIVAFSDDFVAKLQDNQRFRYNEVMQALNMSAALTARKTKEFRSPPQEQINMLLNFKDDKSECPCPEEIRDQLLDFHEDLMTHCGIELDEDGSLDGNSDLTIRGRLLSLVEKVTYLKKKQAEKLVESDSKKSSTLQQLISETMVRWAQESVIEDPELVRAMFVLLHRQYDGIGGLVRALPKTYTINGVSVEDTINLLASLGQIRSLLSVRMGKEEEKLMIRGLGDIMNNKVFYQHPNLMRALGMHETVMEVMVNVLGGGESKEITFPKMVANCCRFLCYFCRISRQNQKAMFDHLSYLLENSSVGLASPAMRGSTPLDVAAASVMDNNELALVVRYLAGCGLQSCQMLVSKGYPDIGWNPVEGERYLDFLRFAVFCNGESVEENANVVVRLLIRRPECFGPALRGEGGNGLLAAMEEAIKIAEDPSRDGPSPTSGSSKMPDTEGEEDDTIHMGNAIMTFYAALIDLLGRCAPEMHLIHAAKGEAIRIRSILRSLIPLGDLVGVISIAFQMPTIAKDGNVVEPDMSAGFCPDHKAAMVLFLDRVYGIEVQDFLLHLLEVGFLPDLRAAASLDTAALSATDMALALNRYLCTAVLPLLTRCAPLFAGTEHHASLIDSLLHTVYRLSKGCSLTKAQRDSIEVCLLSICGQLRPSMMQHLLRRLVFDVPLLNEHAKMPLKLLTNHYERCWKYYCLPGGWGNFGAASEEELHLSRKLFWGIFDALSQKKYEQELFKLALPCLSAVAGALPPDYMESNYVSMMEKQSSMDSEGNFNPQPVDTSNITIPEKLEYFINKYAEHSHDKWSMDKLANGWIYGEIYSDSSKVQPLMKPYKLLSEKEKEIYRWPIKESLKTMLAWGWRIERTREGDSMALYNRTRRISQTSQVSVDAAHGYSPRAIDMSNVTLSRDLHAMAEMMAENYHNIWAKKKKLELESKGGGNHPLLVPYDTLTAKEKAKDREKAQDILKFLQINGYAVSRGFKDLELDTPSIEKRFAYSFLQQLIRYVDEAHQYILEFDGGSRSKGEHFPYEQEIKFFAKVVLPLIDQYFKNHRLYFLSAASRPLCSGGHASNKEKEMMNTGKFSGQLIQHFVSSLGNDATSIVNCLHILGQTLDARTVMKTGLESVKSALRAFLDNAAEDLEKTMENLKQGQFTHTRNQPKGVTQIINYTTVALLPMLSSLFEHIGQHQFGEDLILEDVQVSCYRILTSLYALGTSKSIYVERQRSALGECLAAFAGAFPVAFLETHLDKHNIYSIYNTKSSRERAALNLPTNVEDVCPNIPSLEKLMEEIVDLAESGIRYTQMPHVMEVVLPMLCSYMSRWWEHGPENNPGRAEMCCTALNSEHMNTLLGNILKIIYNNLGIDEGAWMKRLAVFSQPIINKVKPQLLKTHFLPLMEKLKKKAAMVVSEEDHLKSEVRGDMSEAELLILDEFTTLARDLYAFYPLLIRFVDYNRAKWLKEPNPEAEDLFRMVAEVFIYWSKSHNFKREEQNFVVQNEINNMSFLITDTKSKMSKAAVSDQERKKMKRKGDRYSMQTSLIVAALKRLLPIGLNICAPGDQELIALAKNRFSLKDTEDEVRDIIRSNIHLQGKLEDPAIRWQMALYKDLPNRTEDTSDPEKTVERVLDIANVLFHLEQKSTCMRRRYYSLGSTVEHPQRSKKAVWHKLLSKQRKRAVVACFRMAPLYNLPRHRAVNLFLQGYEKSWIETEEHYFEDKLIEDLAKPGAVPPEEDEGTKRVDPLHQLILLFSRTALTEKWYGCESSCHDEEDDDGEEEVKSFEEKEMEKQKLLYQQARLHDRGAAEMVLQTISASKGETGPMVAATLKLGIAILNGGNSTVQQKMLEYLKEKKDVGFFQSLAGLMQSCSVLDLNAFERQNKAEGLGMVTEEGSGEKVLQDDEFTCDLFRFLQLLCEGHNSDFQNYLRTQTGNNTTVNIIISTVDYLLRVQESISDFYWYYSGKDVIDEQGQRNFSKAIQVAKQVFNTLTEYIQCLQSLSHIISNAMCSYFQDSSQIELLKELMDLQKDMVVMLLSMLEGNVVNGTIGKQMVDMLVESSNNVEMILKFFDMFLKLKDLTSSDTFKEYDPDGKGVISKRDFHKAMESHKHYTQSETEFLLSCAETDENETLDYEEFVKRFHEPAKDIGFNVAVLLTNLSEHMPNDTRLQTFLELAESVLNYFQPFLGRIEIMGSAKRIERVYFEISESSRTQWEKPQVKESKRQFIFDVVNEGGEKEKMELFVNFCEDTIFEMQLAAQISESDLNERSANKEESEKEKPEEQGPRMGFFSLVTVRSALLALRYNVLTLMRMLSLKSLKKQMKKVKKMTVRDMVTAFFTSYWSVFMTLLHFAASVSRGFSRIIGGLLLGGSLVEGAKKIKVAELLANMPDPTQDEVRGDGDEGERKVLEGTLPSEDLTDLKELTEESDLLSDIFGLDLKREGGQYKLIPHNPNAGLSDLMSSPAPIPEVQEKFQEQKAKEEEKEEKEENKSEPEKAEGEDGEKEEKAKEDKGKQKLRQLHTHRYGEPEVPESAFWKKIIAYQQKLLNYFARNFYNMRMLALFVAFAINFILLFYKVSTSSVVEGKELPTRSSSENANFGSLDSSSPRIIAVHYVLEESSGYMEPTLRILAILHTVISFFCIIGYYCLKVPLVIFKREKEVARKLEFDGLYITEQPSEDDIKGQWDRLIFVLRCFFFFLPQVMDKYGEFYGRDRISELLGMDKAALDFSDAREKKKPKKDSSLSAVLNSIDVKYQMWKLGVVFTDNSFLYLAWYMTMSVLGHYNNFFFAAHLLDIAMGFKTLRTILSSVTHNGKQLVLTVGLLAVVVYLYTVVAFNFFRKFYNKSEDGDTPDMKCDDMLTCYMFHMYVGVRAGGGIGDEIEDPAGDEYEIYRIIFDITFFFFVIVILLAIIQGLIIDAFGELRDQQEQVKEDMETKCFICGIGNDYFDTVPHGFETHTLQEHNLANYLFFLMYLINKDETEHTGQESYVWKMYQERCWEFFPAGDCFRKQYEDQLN

Regarding `O=C1CN(/N=C/c2ccc(-c3ccc([N+](=O)[O-])cc3)o2)C(O)=N1` [dantrolene], in [1], the “Maximal inhibition of RyR2” value is recorded as roughly 50%.

For the compound `Cn1c(=O)c2c(ncn2C)n(C)c1=O` [caffeine, reference compound], in data set [2] (1 mM caffeine), the “Ca spark duration with caffeine” value is “many long-lasting sparks”. In [2], the “Concentration dependence of Ca spark frequency” value is on record as “dose-dependent response”.

As a reminder, the IC50 is the concentration at which inhibition is half-maximal. The term EC50 denotes the concentration at which the effect is half-maximal. A high value points to a less potent agent. The term Emax denotes the size of the effect at its maximum, as opposed to the concentration needed. As a reminder, the Papp A→B is the apparent permeability from the apical to the basolateral side of a cell layer. Broadly, the Papp B→A is the apparent permeability from the basolateral to the apical side of a cell layer. By Papp is commonly meant the rate of passage across a membrane or cell layer, normalised by area and donor concentration. In general, efflux ratio refers to the permeability from basolateral to apical divided by that in the opposite direction, in the common usage. For `CCCCC[C@@H]1OC(=O)[C@@H](C)N(C)C(=O)[C@H](CCCCC)OC(=O)[C@@H](C)N(C)C(=O)[C@H](CC(=O)O)OC(=O)[C@@H](C)N(C)C(=O)[C@H](CCCCC)OC(=O)[C@@H](C)N(C)C1=O` [activert, 2-((2S,5R,8S,11R,14S,17R,20S,23R)-4,5,10,11,16,17,22,23-Octamethyl-3,6,9,12,15,18,21,24-octaoxo-8,14,20-tripentyl-1,7,13,19-tetraoxa-4,10,16,22-tetraazacyclotetracosan-2-yl)acetic acid], the IC50 in data set [3] was roughly 32.2 µM. Besides, the concentration for a half-maximal effect (EC50) in data set [3] (EC50, activation of RyR2 single-channel Po, pCa 7, 2 mM ATP, +40 mV, 95% CI 1.4–63.1 μM) is ~30 µM and ~32.2 µM. In data set [3] (activert ≥50 μM versus vehicle), the Mean closed duration entry was “decreased” and the Mean open duration entry was “without altering”. Further, the “Potency on RyR2 compared with ent-verticilide (fold less potent)” value in [3] (compared with ent-verticilide) is roughly 100 fold. Further, the Emax in data set [3] (read-out: Emax, partial activation of RyR2 single-channel Po) was roughly 34%. This compound also displayed an EC50 in data set [4] of roughly 10.5 µM. Besides, the Emax in data set [4] (read-out: Emax, increase of RyR1 single-channel Po) was roughly 14.4%. This compound also yielded an EC50 in [5] of roughly 46 µM. For the same compound, the Emax in data set [5] (read-out: Emax, increase of [3H]-ryanodine binding to RyR2 normalized to vehicle) is roughly 29%. This compound also came in with an EC50 in [6] of roughly 9 µM. Moreover, the Emax in data set [6] (read-out: Emax, increase of [3H]-ryanodine binding to RyR1 normalized to vehicle) is roughly 17%. Moreover, in data set [2] (25 μM), the “Average duration of the Ca spark” value is “modestly increased”, the “Overall RyR2-mediated SR Ca leak” value is on record as “elevated”, the “Reduction of SR Ca load (amplitude of caffeine-induced Ca transient)” value is on record as roughly 10% and the “Size (amplitude or width) of the average Ca spark” value is reported as “without changes”. Besides, the “Ca spark frequency versus vehicle” value in data set [2] (25 μM, 15 min, permeabilized cardiomyocytes) was “increase”. The “Distribution of Ca spark duration compared with DMSO control” value in [2] (100 μM activert) is given as “prolonged”. In data set [2], the “Concentration dependence of Ca spark frequency” value was “dose-dependent increase”. Further, in data set [7], the apical-to-basolateral permeability (Papp A→B) at 2 h, 10 µM was 0.4 ×10⁻⁶ cm/s; the Papp B→A at 2 h, 10 µM was found to be 1.1 ×10⁻⁶ cm/s; the Papp at 2 h, 10 µM is less than 1 ×10⁻⁶ cm/s; the efflux ratio at 2 h, 10 µM stood at 2.73. The “%R (A-B)” value in [8] (apical-to-basal) was 101%. Besides, the “%R (B-A)” value in data set [8] (basal-to-apical) was found to be 80%. Moreover, the “% Diffusion” value in data set [9] (PAMPA) stood at 7%. In addition, the “%R” value in [9] (PAMPA recovery) stood at 92%. The compound further showed a Papp at 500 µM in data set [9] (PAMPA, pH 7.4, Permeability (experimental permeability rate)) of less than 2 ×10⁻⁶ cm/s.
